Data set [1] concerns Kidney. Description: Metabolic stability in rat kidney perfusate. In kind it is ADME, tissue-based.
Data set [2] can be described thus: Maximum tolerated dose in mouse. In kind it is ADME, organism-based. As to conditions: in vivo.
For data set [3], the system named is Mus musculus. The data set is described as follows: Effect on calcium level in mouse at 10 […] after four diurnal doses. The class given is functional, organism-based. The essentials:
(§1)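 Mice received four diurnal administrations of drug in Miglyol vehicle, with vehicle-dosed controls, across a series of dose levels. Calcium levels (mg/dL) were then measured and reported with standard errors. The […] was assigned from these calcium levels.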

Data set [4] deals with Mus musculus. The data set is described as follows: Effect on calcium level in mouse at 1 […] after four diurnal doses. The class given is functional, organism-based. The essentials: as §1
The nature of data set [5]: Inhibition of INFgamma release in MLR cells. The class given is functional, cell-based. As to conditions: Homo sapiens.
Data set [6] has as its system Mus musculus. Description: Effect on calcium level in mouse at 30 […] after four diurnal doses. The class given is functional, organism-based. Summed up: as §1
Data set [7] deals with Mus musculus. Description: Effect on calcium level in mouse at 100 […] after four diurnal doses. The class given is functional, organism-based. The essentials: as §1
The test system of data set [8] is Mus musculus. The data set is described as follows: Effect on calcium level in mouse at 3 […] after four diurnal doses. In kind it is functional, organism-based. Summed up:
as §1

Data set [9] is described as follows: Inhibition of INFgamma release in MLR cells relative to calcitriol. In kind it is functional, Homo sapiens.
The subject of data set [10] is Mus musculus. Description: Effect on calcium level in mouse at 0.3 ug/kg after four diurnal doses.

Molecules are shown by their SMILES.

In data set [1], `C=C1/C(=C\C=C2/CCC[C@]3(C)[C@@H]([C@H](C)CCCC(C)(C)O)CC[C@@H]23)C[C@@H](O)C[C@@H]1O` [CALCITRIOL] displayed a Stability below 50%.

In data set [2], `CC(C)(O)CCC[C@H](CC[C@@H](O)C(C)(C)O)[C@H]1CC[C@H]2/C(=C/C=C3C[C@@H](O)C[C@H](O)C3)CCC[C@]12C` had an MTD of 30 µg/kg. Also, the Calcium level was determined as 9.57 mg/dL in data set [3]; 9.63 mg/dL in [4]; 9.77 mg/dL in data set [6]; 10.8 mg/dL in [7]; 9.37 mg/dL in [8]. Also, the IC50 in data set [5] was 0.781 nM. Moreover, in data set [9], the “Ratio IC50” value worked out at 31.

As for `C=C1/C(=C\C=C2/CCC[C@]3(C)[C@@H]([C@@H](CCCC(C)(C)O)CC[C@@H](O)C(C)(C)O)CC[C@@H]23)C[C@@H](O)C[C@@H]1O`, the MTD in data set [2] was determined as 3 µg/kg. The values for the Calcium level in [10], in [4] and in data set [8] were 9.8 mg/dL, 9.73 mg/dL and 9.63 mg/dL, respectively. The compound further gave an IC50 in [5] of 0.579 nM. Besides, in data set [9], the “Ratio IC50” value was 18.

`C=C1/C(=C\C=C2/CCC[C@]3(C)[C@@H]([C@H](CCCC(C)(C)O)CC[C@@H](O)C(C)(C)O)CC[C@@H]23)C[C@@H](O)C[C@@H]1O` gave an MTD in data set [2] of 3 µg/kg. For the same compound, the results for the Calcium level in data set [10], in [4] and in [8] were 9.6 mg/dL, 9.7 mg/dL and 9.73 mg/dL, respectively. Besides, the IC50 in [5] amounted to 0.08 nM. Further, in [9], the “Ratio IC50” value stood at 2.5.

As to `CC(C)(O)CCC[C@@H](CC[C@@H](O)C(C)(C)O)[C@H]1CC[C@H]2/C(=C/C=C3C[C@@H](O)C[C@H](O)C3)CCC[C@]12C`, in [2], the MTD was above 100 µg/kg. Also, the Calcium level in [3] was found to be 9.43 mg/dL; in data set [4] it was 9.53 mg/dL; in [6] it was 9.43 mg/dL; in data set [7], 9.57 mg/dL; in data set [8], 9.9 mg/dL. In data set [5], the IC50 was found to be 3.86 nM. The “Ratio IC50” value in data set [9] was 160.

`CC(C)(O)CCCC(CCCC(C)(C)O)[C@H]1CC[C@H]2/C(=C/C=C3C[C@@H](O)C[C@H](O)C3)CCC[C@]12C` registered an MTD in [2] of 3 µg/kg. Also, the Calcium level was 12.5 mg/dL in [3], 16.5 mg/dL in data set [6] and 10 mg/dL in [8]. Besides, in data set [5], the IC50 is 0.044 nM. The “Ratio IC50” value in [9] is listed as 1.8. In data set [1], this compound showed a Stability of 80%.

For `C=C1/C(=C\C=C2/CCC[C@]3(C)[C@@H](C(CCCC(C)(C)O)CCCC(C)(C)O)CC[C@@H]23)C[C@@H](O)C[C@@H]1O`, in [2], the MTD was below 1 µg/kg. Also, the values for the Calcium level in data set [3], in [4] and in data set [8] were 16.7 mg/dL, 11.1 mg/dL and 12.3 mg/dL, respectively. The compound further came in with an IC50 in data set [5] of 0.004 nM. Besides, the “Ratio IC50” value in [9] came to 0.1. This compound registered a Stability in data set [1] of 80%.

Values taken from ChEMBL document CHEMBL1149273, “Calcitriol derivatives with two different side chains at C-20. II. Diastereoselective syntheses of the metabolically produced 24(R)-hydroxygemini” (J Med Chem, 2004).
